From ChEMBL document CHEMBL1799919, “Design, synthesis, biological evaluation, and structure-activity relationships of substituted phenyl 4-(2-oxoimidazolidin-1-yl)benzenesulfonates as new tubulin inhibitors mimicking combretastatin A-4” (J Med Chem, 2011)
Activity calls are given as the source filed them. The calls are words filed in the database; no cut-off is given here.

Key:
[1] = test system: HT-29; assay: Antiproliferative activity against human HT-29 cells after 48 hrs by sulforhodamine B assay; type: functional, cell-based; conditions: HT-29, 48 h
[2] = test system: M21; assay: Antiproliferative activity against human M21 cells after 48 hrs by sulforhodamine B assay; type: functional, cell-based; conditions: M21, 48 h
[3] = test system: MCF7; assay: Antiproliferative activity against human MCF7 cells after 48 hrs by sulforhodamine B assay; type: functional, cell-based; conditions: MCF7, 48 h
[4] = test system: M21; assay: Cell cycle arrest in human M21 cells assessed as accumulation at G0/G1 phase at 5 times IC50 after 24 hrs using propidium iodide staining by flow cytometric analysis (reference value: 61%); type: functional
[5] = test system: M21; assay: Cell cycle arrest in human M21 cells assessed as accumulation at S phase at 5 times IC50 after 24 hrs using propidium iodide staining by flow cytometric analysis (reference value: 30%); type: functional
[6] = test system: M21; assay: Cell cycle arrest in human M21 cells assessed as accumulation at G2/M phase at 5 times IC50 after 24 hrs using propidium iodide staining by flow cytometric analysis (reference value: 9%); type: functional
[7] = test system: MDA-MB-231; assay: Displacement of N,N'-ethylenebis(iodoacetamide) from colchicine-binding site of beta-tubulin in human MDA-MB-231 cells at 1000 times IC50 preincubated for after 2 hrs before N,N'-ethylenebis(iodoacetamide) addition measured after 1.5 hrs by chemiluminescence assay; type: cell-based
Procedure, shortened: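 EBI (100 μM final) added for 1.5 h at 37 °C; controls received 0.5% DMSO. Lysates (20 μg protein) run on 10% SDS-PAGE and blotted with anti-β-tubulin (TUB 2.1). β-tubulin–EBI adduct band detected by ECL.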

[8] = test system: M21; assay: Disruption of cytoskeleton microtubule structure of human M21 cells at 5 times IC50 after 16 hrs by indirect immunofluorescence assay; type: functional, cell-based
Procedure, shortened: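 Fixed in 3.7% formaldehyde, permeabilized with saponin, and stained with anti-β-tubulin (TUB 2.1), Alexa-488 secondary and DAPI. Microtubule structure scored by fluorescence microscopy.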

Row | SMILES | IC50 [1] [nM] | IC50 [2] [nM] | IC50 [3] [nM] | Activity [4] [%] | Activity [5] [%] | Activity [6] [%] | inhibition [7] | Activity [8]
1 | Cc1cccc(OS(=O)(=O)c2ccc(N3CCNC3=O)cc2)c1C | 31 | 17 | 50 | 5 | 32 | 63 | Active | Active
2 | O=C1NCCN1c1ccc(S(=O)(=O)Oc2ccc([N+](=O)[O-])cc2)cc1 | > 1000 | 570 | > 1000 |  |  |  |  | 
3 | O=C1NCCN1c1ccc(S(=O)(=O)Oc2ccccc2Cl)cc1 | 66 | 45 | 73 | 2 | 15 | 83 | Active | Active
4 | CCC(C)c1ccc(OS(=O)(=O)c2ccc(N3CCNC3=O)cc2)cc1 (centres undefined) | 780 | 830 | 920 |  |  |  |  | 
5 | Nc1cccc(OS(=O)(=O)c2ccc(N3CCNC3=O)cc2)c1 | 1000 | 170 | 270 |  |  |  |  | 
6 | CCc1ccccc1OS(=O)(=O)c1ccc(N2CCCNC2=O)cc1 | > 1000 | > 1000 | > 1000 |  |  |  |  | 
7 | O=C1NCCN1c1ccc(S(=O)(=O)Oc2ccncc2)cc1 | > 1000 | > 1000 | > 1000 |  |  |  |  | 
8 | O=C1NCCN1c1ccc(S(=O)(=O)Oc2ccccc2F)cc1 | 51 | 34 | 61 | 18 | 34 | 48 | Active | Active
9 | COc1cc(OS(=O)(=O)c2ccc(N3CCCNC3=O)cc2)cc(OC)c1OC | 490 | 240 | 730 |  |  |  |  | 
10 | O=C1NCCN1c1ccc(S(=O)(=O)Oc2ccc(F)c(F)c2)cc1 | 75 | 47 | 100 | 2 | 26 | 72 | Active | Active
11 | CCCc1ccccc1OS(=O)(=O)c1ccc(N2CCCNC2=O)cc1 | > 1000 | > 1000 | > 1000 |  |  |  |  | 
12 | CCCCOc1ccc(OS(=O)(=O)c2ccc(N3CCNC3=O)cc2)cc1 | 540 | 530 | 890 |  |  |  |  | 
13 | Cc1ccc(OS(=O)(=O)c2ccc(N3CCCNC3=O)cc2)cc1 | 720 | > 1000 | > 1000 |  |  |  |  | 
14 | CCOc1ccccc1OS(=O)(=O)c1ccc(N2CCNC2=O)cc1 | 40 | 24 | 83 | 1 | 19 | 80 | Active | Active
15 | O=C1NCCN1c1ccc(S(=O)(=O)Oc2c(Cl)cc(Cl)cc2Cl)cc1 | 110 | 120 | 170 |  |  |  |  | 
16 | Cc1cccc(OS(=O)(=O)c2ccc(N3CCNC3=O)cc2)c1 | 76 | 54 | 57 | 1 | 0 | 99 | Active | Active
17 | Nc1ccc(OS(=O)(=O)c2ccc(N3CCNC3=O)cc2)cc1 | > 1000 | 920 | > 1000 |  |  |  |  | 
18 | COc1ccccc1OS(=O)(=O)c1ccc(N2CCNC2=O)cc1 | 180 | 130 | 220 |  |  |  |  | 
19 | Cc1ccccc1OS(=O)(=O)c1ccc(N2CCCNC2=O)cc1 | > 1000 | > 1000 | > 1000 |  |  |  |  | 
20 | O=C1NCCN1c1ccc(S(=O)(=O)Oc2ccc(I)cc2)cc1 | 150 | 110 | 210 |  |  |  |  | 
21 | CCc1ccc(OS(=O)(=O)c2ccc(N3CCNC3=O)cc2)cc1 | 150 | 120 | 190 |  |  |  |  | 

Row | SMILES | IC50 [1] [nM] | IC50 [2] [nM] | IC50 [3] [nM] | Activity [4] [%] | Activity [5] [%] | Activity [6] [%] | inhibition [7] | Activity [8]
22 | O=C1NCCCN1c1ccc(S(=O)(=O)Oc2cc(Cl)c(Cl)cc2Cl)cc1 | > 1000 | > 1000 | > 1000 |  |  |  |  | 
23 | O=C1NCCCN1c1ccc(S(=O)(=O)Oc2ccc(Cl)cc2)cc1 | > 1000 | > 1000 | > 1000 |  |  |  |  | 
24 | O=C1NCCN1c1ccc(S(=O)(=O)Oc2ccccc2[N+](=O)[O-])cc1 | 190 | 150 | 270 |  |  |  |  | 
25 | O=C1NCCN1c1ccc(S(=O)(=O)Oc2c(F)c(F)c(F)c(F)c2F)cc1 | 340 | 220 | 320 |  |  |  |  | 
26 | O=C1NCCN1c1ccc(S(=O)(=O)Oc2ccccc2)cc1 | > 1000 | > 1000 | > 1000 |  |  |  |  | 
27 | O=C1NCCN1c1ccc(S(=O)(=O)Oc2ccccn2)cc1 | 480 | 290 | 770 |  |  |  |  | 
28 | O=C1NCCN1c1ccc(S(=O)(=O)Oc2ccc(-n3ccnc3)cc2)cc1 | > 1000 | > 1000 | > 1000 |  |  |  |  | 
29 | Cc1cc(OS(=O)(=O)c2ccc(N3CCNC3=O)cc2)ccc1N | 670 | 360 | 600 |  |  |  |  | 
30 | COc1cccc(OS(=O)(=O)c2ccc(N3CCCNC3=O)cc2)c1 | > 1000 | > 1000 | > 1000 |  |  |  |  | 
31 | O=C(NCCCl)Nc1cccc(CCCCCO)c1 | 150 | 230 | 420 | 1 | 11 | 88 |  | Active
32 | O=C1NCCCN1c1ccc(S(=O)(=O)Oc2ccc(F)cc2)cc1 | > 1000 | > 1000 | > 1000 |  |  |  |  | 
33 | CC(C)(C)[Si](C)(C)Oc1ccc(OS(=O)(=O)c2ccc(N3CCNC3=O)cc2)cc1 | > 1000 | > 1000 | > 1000 |  |  |  |  | 
34 | Cc1ccc2cccc(OS(=O)(=O)c3ccc(N4CCNC4=O)cc3)c2n1 | 180 | 130 | 330 |  |  |  |  | 
35 | O=C1NCCCN1c1ccc(S(=O)(=O)Oc2c(Cl)cc(Cl)cc2Cl)cc1 | > 1000 | > 1000 | > 1000 |  |  |  |  | 
36 | Cc1cc(OS(=O)(=O)c2ccc(N3CCNC3=O)cc2)ccc1[N+](=O)[O-] | 140 | 100 | 180 |  |  |  |  | 
37 | O=C1NCCN1c1ccc(S(=O)(=O)Oc2ccc(O)cc2)cc1 | > 1000 | > 1000 | > 1000 |  |  |  |  | 
38 | O=C1NCCCN1c1ccc(S(=O)(=O)Oc2cccc(F)c2)cc1 | > 1000 | > 1000 | > 1000 |  |  |  |  | 
39 | CCOc1ccc(OS(=O)(=O)c2ccc(N3CCNC3=O)cc2)cc1 | 44 | 39 | 56 | 2 | 23 | 75 |  | Active
40 | Cc1ccc(OS(=O)(=O)c2ccc(N3CCCNC3=O)cc2)c(C)c1 | > 1000 | > 1000 | > 1000 |  |  |  |  | 
41 | Cc1cccc(OS(=O)(=O)c2ccc(N3CCCNC3=O)cc2)c1 | > 1000 | > 1000 | > 1000 |  |  |  |  | 
42 | CN(C)c1ccc(OS(=O)(=O)c2ccc(N3CCNC3=O)cc2)cc1 | 430 | 350 | 500 |  |  |  |  | 
